# HTRA1 inhibitor = HTRA1 serine protease inhibitors, primary screen, biochemical, fluorescence polarization, HTS. Q92743. recombinant HTRA1, FP-rhodamine activity-based probe. inhibition, % at 5.96 µM. 340,000 tested, 0.5% active; in the data active means inhibition above about 36%;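 further: 0% = enzyme with DMSO and 100% = wells lacking enzyme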
# Target sequence (Q92743 whole entry, looked up): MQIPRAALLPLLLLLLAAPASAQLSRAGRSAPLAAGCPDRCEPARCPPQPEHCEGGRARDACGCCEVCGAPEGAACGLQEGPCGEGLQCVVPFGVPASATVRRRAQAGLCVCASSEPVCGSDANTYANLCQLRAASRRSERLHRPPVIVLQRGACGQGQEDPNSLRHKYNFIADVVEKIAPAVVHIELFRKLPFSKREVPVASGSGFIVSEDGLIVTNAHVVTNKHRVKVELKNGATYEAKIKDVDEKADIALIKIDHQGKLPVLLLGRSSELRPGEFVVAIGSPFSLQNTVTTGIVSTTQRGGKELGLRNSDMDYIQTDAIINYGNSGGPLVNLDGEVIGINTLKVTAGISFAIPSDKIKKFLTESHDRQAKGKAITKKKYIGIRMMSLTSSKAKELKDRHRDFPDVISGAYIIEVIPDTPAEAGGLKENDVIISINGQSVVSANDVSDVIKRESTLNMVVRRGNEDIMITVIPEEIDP
# SIAE inh = human SIAE inhibitors, primary screen, biochemical, fluorescence polarization, FP-Rh probe, 1536-well HTS; Sialate O-acetylesterase (Homo sapiens), Q9HAT2; SIAE FP-Rh probe binding; inhibition, % at 9.66 µM; 370,000 tested, 0.69% active;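 active means inhibition above a cutoff: mean of compounds within the control limits plus 3 SD of those, cut at about 17% in these data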;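 further: 0% = plate median of compound wells and 100% = probe without SIAE protein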
# DAGLB inh = DAGLB lipase inhibitors, primary screen, biochemical, fluorescence, HTS | Diacylglycerol lipase-beta (Homo sapiens), Q8NCG7 | HEK293T DAGLB membrane lysate, EnzChek fluorogenic substrate | inhibition, % at 5.17 µM | 340,000 tested, 0.059% active | AID 504411, 2011; in the data active means inhibition above about 34%;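 further: 0% = enzyme with vehicle and 100% = wells lacking enzyme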
# mABHD4 FP = ABHD4 inhibitors, primary screen, biochemical, fluorescence polarization, mouse; (Lyso)-N-acylphosphatidylethanolamine lipase (Mus musculus), Q8VD66; purified mABHD4, FP-Rh probe fluorescence polarization; inhibition, % at 8.92 µM; 370,000 tested, 0.54% active;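 active means inhibition exceeding the mean over every tested compound plus 3 SD, cut at about 30% in these data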;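 further: 0% = plate median of compound wells and 100% = S159A mutant with DMSO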
#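 Test system: mABHD4 protein | Buffer or medium: HEPES pH 7.0 buffer, 150 mM NaCl, 0.01% Pluronic F-127 | Probe or stimulus: FP-Rh fluorescent activity-based probe, added after compound pre-incubation | Timing: Pre-incubation 45 min, probe exposure 60 min, at 25 °C | Technique: Fluorescence polarization, excitation 525 nm, emission 598 nm, BODIPY TMR filters | Repeats: Single well per compound (singlicate)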
# TCR CD3 inh = inhibitors of human TCR-CD3 interaction, primary screen, biochemical, fluorescence, TAMRA-labeled TCR probe; inhibition, % at 9.4 µM; 360,000 tested, 0.37% active; T-cell receptor (TCR); in the data active means inhibition above about 19%;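 further: recombinant mutant TCR 2C K166C tagged with TAMRA read by polarization; 0% = receptor in buffer alone and 100% = receptor with positive control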
# ABHD4 confirm = ABHD4 inhibitors, retest, confirmation, biochemical, fluorescence polarization, mouse; purified mABHD4, FP-Rh probe fluorescence polarization; AID 720658, 2013; shares compounds with mABHD4 FP; inhibition, % at 8.92 µM; 1,800 tested, 55% active;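 active means mean inhibition across replicates above the hit cutoff set in the primary screen, cut at about 30% in these data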;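 further: 0% = wild-type ABHD4 with DMSO and 100% = catalytically dead S159A mutant with DMSO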
# SIAE confirm = human SIAE inhibitors, retest, confirmation, biochemical, fluorescence polarization, FP-Rh probe, triplicate | inhibition, % at 9.66 µM | shares compounds with SIAE inh | 2,300 tested, 13% active | SIAE FP-Rh activity-based probe;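 active means mean inhibition of the replicates above the hit cutoff set in the primary screen, cut at about 17% in these data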;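 further: 0% = SIAE with DMSO and probe and 100% = probe without SIAE; inhibitors lower polarization as more probe stays unbound to SIAE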
# Starred values were filed as active, the others as inactive; x = no result shown. An excerpt weighted towards active compounds, which were near 1.5% of everything screened.
SMILES,HTRA1 inhibitor,SIAE inh,DAGLB inh,mABHD4 FP,TCR CD3 inh,ABHD4 confirm,SIAE confirm
COC(=O)[C@H](N[C@H](/C=C/c1ccccc1)[C@@H](O)Cc1ccccc1)c1ccccc1,x,2,x,-9,8,x,x
COc1ccc2[nH]c3c(C)c4ccncc4c(C)c3c2c1,22,21*,-1,32*,-5,57*,20*
CSc1nn(CCC#N)c(=O)[nH]c1=O,x,-1,x,-18,-6,x,x
COc1ccc(CNc2ncnc3c2[nH]c2cc(OC)c(OC)cc23)cc1,14,37*,1,32*,0,70*,24*
COc1ccccc1OCCNC(=O)c1ccc(Br)cc1,-6,-5,-8,-8,-12,x,x
CCOC(=O)c1c(C)[nH]c(O)c1C=Nc1ccc(Cl)cc1,24,1,-3,59*,12,8,x
COc1cccc(/C=N/NC(=S)Nc2cccc(S(=O)(=O)N(C)C)c2)c1,-20,-1,-1,1,-2,x,x
Cc1ccc(NC2=C(NCCO)C(=O)c3ccccc3C2=O)cc1,8,5,8,3,4,x,x
O=C(O)c1cccc(N/N=C/c2cc(Br)cc(Br)c2O)c1,-1,31*,9,56*,14,80*,3
[O-][n+]1c2c(c3c4non(O)c4ccc31)CCCC2,20,31*,10,35*,8,27,28*
COc1ccc(NC(=S)NNc2ccc([N+](=O)[O-])cc2S(=O)(=O)Nc2ccc(C)cc2C)cc1,5,47*,11,39*,-4,38*,-5
COc1ccc(C(=O)CC(C#N)c2ccc3c(c2)OCO3)cc1OC (configuration not stated),-9,-7,-3,-11,-3,x,x
CCCCCCCCSC1=CC(=O)C(OC)=C(OC)C1=O,-8,21*,-8,39*,-5,52*,6
Cc1ccc(Nc2nc(C)cs2)cc1,3,3,-2,0,7,x,x
CCOC(=O)Cc1cc(=O)c2c(=O)n(-c3ccccc3)[nH]c2[nH]1,14,18*,-4,57*,6,4,6
Brc1ccc(-c2ccc(/C=N/Nc3nc4ccccc4[nH]3)o2)cc1,10,19*,3,32*,-1,59*,34*
CCC(=O)NC(c1cccs1)c1cc([N+](=O)[O-])c2cccnc2c1O (configuration not stated),30,7,22,9,-9,x,x
C/C(=N/Nc1ccc(C(=O)O)cc1)c1ccc2c(c1)Nc1ccccc1S2,23,17*,11,56*,7,81*,28*
COc1cc(/C=N/NC(=O)C(Cc2c[nH]c3ccccc23)NC(=O)OCC(C)C)cc([N+](=O)[O-])c1O (configuration not stated),27,55*,18,36*,-2,49*,44*
O=C(NCC1CCN(C(=O)C(=O)c2cc3ccccc3o2)CC1)c1cccnc1,x,5,x,6,-7,x,x
CCCCCCCCN1C(=O)[C@@H](CC(=O)NCCC(C)C)C[C@@]2(C(=O)OC)C1=C[C@H](C(C)C)O[C@@H]2C1CC1,x,7,x,-4,x,x,x
COC(=O)Cc1csc(Nc2ccc(F)c(Cl)c2)n1,0,22*,-3,36*,-1,-2,3
COc1cc(Cl)cc(/C=N\NC(=O)c2ccc3c(c2)OCO3)c1O,10,-5,7,21,-5,x,x
COC(=O)C1=C(C)N(Cc2ccc(C(F)(F)F)cc2)C(=NCc2ccccc2)NC1c1cccc(F)c1 (configuration not stated),x,9,x,34*,-1,46*,x
